Experimental data from ChEMBL document CHEMBL1127484, “5-Aryl-3-(alkylthio)-4H-1,2,4-triazoles as selective antagonists of strychnine-induced convulsions and potential antispastic agents” (J Med Chem, 1994).
The source made the active and inactive calls.

Assays:
[1] = test system: Mus musculus; experiment: Effective dose required for antagonist activity against pentylenetetrazole-induced seizures in mice when administered intraperitoneally; assay type: functional; conditions: ip
How it was run: (§1)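 CD-1 male mice (18–26 g), groups of 5 or 10, housed individually, dosed ip in distilled H2O or H2O/Tween 80. Convulsant given 30 min later. Strychnine sulfate 2.7 mg/kg ip: protection = no tonic extension >15 min. MES 50 mA, 0.2 s, corneal: no tonic hind-limb extension. PTZ 60 mg/kg iv: no clonic seizures for 2 min. MPA 100 mg/kg iv: no seizures for 5 min. ED50 by quantal analysis from ≥4 doses, ≥10 mice each.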

[2] = test system: Mus musculus; experiment: Effective dose required for antagonist activity against maximal electroshock induced seizures in mice when administered intraperitoneally; assay type: functional; conditions: ip; how it was run: as §1
[3] = test system: Mus musculus; experiment: Effective dose required for antagonist activity against strychnine induced seizures in mice when administered intraperitoneally; Range is 50-100; assay type: functional; conditions: ip; how it was run: as §1
[4] = Dose encompassing the 50% lethal effect was recorded when administered intraperitoneally in mice; Range is 400-800; assay type: ADME, organism-based; conditions: mouse, in vivo, ip
How it was run: (§2)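 Deaths were recorded over the 7 days after dosing. The estimated LD50 was taken as the dose range spanning 50% lethality.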

[5] = test system: Mus musculus; experiment: Effective dose required for antagonist activity against 3-mercaptopropionic-acid induced seizures in mice when administered intraperitoneally; assay type: functional; conditions: ip; how it was run: as §1
[6] = test system: Mus musculus; experiment: Effective dose required for antagonist activity against strychnine induced seizures in mice when administered intraperitoneally; assay type: functional; conditions: ip; how it was run: as §1
[7] = test system: Mus musculus; experiment: Effective dose required for antagonist activity against pentylenetetrazole-induced seizures in mice when administered intraperitoneally; Range is 25-50; assay type: functional; conditions: ip; how it was run: as §1
[8] = Dose encompassing the 50% lethal effect was recorded when administered intraperitoneally in mice; assay type: ADME, organism-based; conditions: mouse, in vivo, ip; how it was run: as §2
[9] = test system: Mus musculus; experiment: Effective dose required for antagonist activity against 3-mercaptopropionic-acid-induced seizures in mice when administered intraperitoneally; Range is 50-100; assay type: functional; conditions: ip; how it was run: as §1
[10] = test system: Mus musculus; experiment: Effective dose required for antagonist activity against 3-mercaptopropionic-acid-induced seizures in mice when administered intraperitoneally; Range 100-200; assay type: functional; conditions: ip; how it was run: as §1
[11] = test system: Mus musculus; experiment: Effective dose required for antagonist activity against pentylenetetrazole-induced seizures in mice when administered intraperitoneally; Range 100-200; assay type: functional; conditions: ip; how it was run: as §1
[12] = test system: Mus musculus; experiment: Effective dose required for antagonist activity against strychnine induced seizures in mice when administered intraperitoneally; Range is 32-50; assay type: functional; conditions: ip; how it was run: as §1
[13] = test system: Mus musculus; experiment: Effective dose required for antagonist activity against maximal electroshock induced seizures in mice when administered intraperitoneally; Range is 100-200; assay type: functional; conditions: ip; how it was run: as §1
[14] = test system: Mus musculus; experiment: Effective dose required for antagonist activity against pentylenetetrazole-induced seizures in mice when administered intraperitoneally; Range is 50-100; assay type: functional; conditions: ip; how it was run: as §1
[15] = test system: Mus musculus; experiment: Effective dose required for antagonist activity against 3-mercaptopropionic-acid-induced seizures in mice when administered intraperitoneally; Range is 100-200; assay type: functional; conditions: ip; how it was run: as §1
[16] = test system: Mus musculus; experiment: Effective dose required for antagonist activity against pentylenetetrazole-induced seizures in mice when administered intraperitoneally; Range is 100-200; assay type: functional; conditions: ip; how it was run: as §1
[17] = Dose encompassing the 50% lethal effect was recorded when administered intraperitoneally in mice; 400-800; assay type: ADME, organism-based; conditions: mouse, in vivo, ip; how it was run: as §2
[18] = test system: Mus musculus; experiment: Effective dose required for antagonist activity against pentylenetetrazole-induced seizures in mice when administered intraperitoneally; 100-200; assay type: functional; conditions: ip; how it was run: as §1
[19] = target: T1, GABA-A receptor; anion channel (Rattus norvegicus) (UniProt O09028+P15431+P18506+P18508+P19969+P20236+P23574+P23576+P28471+P28473+P30191+P62813+P63079+P63138+Q91ZM7+Q9ES14); experiment: In vitro displacement of [3H]flunitrazepam at GABA-A benzodiazepine site in rat cortical membranes at 100 uM (Inactive); assay type: cell membranes; conditions: Membrane
[20] = test system: Rattus norvegicus; experiment: Effect of compound on hyperreflexia in spinal transected rats at 20 mg/Kg; assay type: functional
How it was run: (§3)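 Spinal-transected rats, 5-10 weeks post-transection. Hind-limb activity recorded by transducer. Output integrated over the first 3 s after leg pull (stretch-evoked reflex function) and over the next 57 s (spontaneous hyperreflexia). Sessions were run before and after ip dosing. Test agent given as suspension in distilled H2O/1% Tween 80, or as solution in distilled H2O. Data expressed as % of control; paired t test or least-squared-means comparisons.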

[21] = target: Gamma-aminobutyric acid receptor subunit gamma-1 (Rattus norvegicus) (UniProt P23574); experiment: Enhancement of 1 uM muscimol-stimulated 36Cl- uptake into rat cerebellar membrane; assay type: functional; conditions: Cerebellum
How it was run: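 Rat cerebellar membrane vesicles (adult male Sprague-Dawley) in HEPES/Tris buffer, pH 7.5. Preincubated on ice for 15 min with vehicle (0.2% DMSO) or 10 μM compound, then 5 min at 34 °C. 36Cl uptake run for 3 s with 1 μM muscimol and stopped by ice-cold 100 μM picrotoxin buffer plus filtration. Muscimol-stimulated uptake = uptake minus uptake without muscimol, in nmol/mg protein/3 s. Mean ± SEM, n = 3; Student's t test.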

[22] = target: T1, GABA-A receptor; anion channel (Rattus norvegicus); experiment: In vitro displacement of [35S]TBPS at GABA-A picrotoxin convulsant site in rat cortical membranes at 100 uM (Inactive); assay type: cell membranes; conditions: Membrane
[23] = test system: Rattus norvegicus; experiment: Effect of compound on reflux function in spinal transected rats at 40 mg/Kg; assay type: functional; how it was run: as §3
[24] = test system: Rattus norvegicus; experiment: Effect of compound on reflux function in spinal transected rats at 5 mg/Kg; assay type: functional; how it was run: as §3
[25] = target: GABA B receptor (Rattus norvegicus) (UniProt Q9Z0U4+O88871); experiment: In vitro displacement of [3H]baclofen at GABA-B receptor in rat cortical membranes at 100 uM (Inactive); assay type: cell membranes; conditions: Membrane
[26] = test system: Rattus norvegicus; experiment: Effect of compound on hyperreflexia in spinal transected rats at 10 mg/Kg; assay type: functional; how it was run: as §3
[27] = test system: Rattus norvegicus; experiment: Effect of compound on reflux function in spinal transected rats at 20 mg/Kg; assay type: functional; how it was run: as §3
[28] = target: T1, GABA-A receptor; anion channel (Rattus norvegicus); experiment: In vitro displacement of [3H]muscimol from GABA-A receptor in rat cortical membranes at 100 uM (Inactive); assay type: cell membranes; conditions: Membrane
[29] = test system: Rattus norvegicus; experiment: Effect of compound on hyperreflexia in spinal transected rats at 40 mg/Kg; assay type: functional; how it was run: as §3
[30] = test system: Rattus norvegicus; experiment: Effect of compound on […] function in spinal transected rats at 10 mg/Kg; assay type: functional; how it was run: as §3
[31] = test system: Mus musculus; experiment: Effective dose required for antagonist activity against maximal electroshock induced seizures in mice when administered intraperitoneally; Range is 50-100; assay type: functional; conditions: ip; how it was run: as §1

Chain of Gamma-aminobutyric acid receptor subunit gamma-1 (Rattus norvegicus) (P23574 whole entry): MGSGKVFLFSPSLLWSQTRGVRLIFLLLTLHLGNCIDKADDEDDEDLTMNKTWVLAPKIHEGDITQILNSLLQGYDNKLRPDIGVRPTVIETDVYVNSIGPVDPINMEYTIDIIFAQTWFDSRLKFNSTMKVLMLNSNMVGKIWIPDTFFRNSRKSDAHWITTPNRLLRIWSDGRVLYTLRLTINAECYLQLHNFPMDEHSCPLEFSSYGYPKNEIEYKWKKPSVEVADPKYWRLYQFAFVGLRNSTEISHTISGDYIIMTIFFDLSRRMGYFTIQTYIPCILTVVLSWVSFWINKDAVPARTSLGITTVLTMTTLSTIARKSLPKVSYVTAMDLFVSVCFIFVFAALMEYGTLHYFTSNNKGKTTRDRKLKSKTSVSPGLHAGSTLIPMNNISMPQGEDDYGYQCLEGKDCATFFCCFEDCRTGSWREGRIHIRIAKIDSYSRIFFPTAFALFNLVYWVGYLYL

CSc1nnc(-c2ccc(C)cc2)n1C
ED50 [1]: > 100 mg/kg | ED50 [2]: > 100 mg/kg | ED50 [3]: 100 mg/kg | LD50 [4]: 800 mg/kg | ED50 [5]: > 100 mg/kg

CCn1c(SC)nnc1-c1ccc(Cl)cc1
ED50 [2]: > 50 mg/kg | ED50 [6]: 26.7 mg/kg | ED50 [7]: 50 mg/kg | LD50 [8]: > 800 mg/kg | ED50 [9]: 100 mg/kg

CSc1nnc(-c2ccccc2)n1C
ED50 [2]: > 200 mg/kg | ED50 [6]: 37.8 mg/kg | LD50 [8]: > 800 mg/kg | ED50 [10]: 200 mg/kg | ED50 [11]: 200 mg/kg

Cn1c(-c2cccs2)nnc1[S+](C)[O-] (stereo unspecified)
ED50 [12]: 50 mg/kg | ED50 [1]: > 200 mg/kg | ED50 [2]: > 200 mg/kg | LD50 [8]: > 800 mg/kg | ED50 [5]: > 200 mg/kg

CCSc1nnc(-c2ccccc2F)n1C
ED50 [13]: 200 mg/kg | ED50 [14]: 100 mg/kg | LD50 [4]: 800 mg/kg | ED50 [5]: > 200 mg/kg

CC[S+]([O-])c1nnc(-c2ccccc2F)n1C (stereo unspecified)
ED50 [13]: 200 mg/kg | ED50 [1]: > 200 mg/kg | ED50 [6]: 32.7 mg/kg | LD50 [8]: > 800 mg/kg | ED50 [5]: > 200 mg/kg

Cc1ccc(-c2nnc([S+](C)[O-])n2C)cc1 (stereo unspecified)
ED50 [1]: > 200 mg/kg | ED50 [2]: > 200 mg/kg | ED50 [3]: 100 mg/kg | LD50 [8]: > 800 mg/kg | ED50 [5]: > 200 mg/kg

CCS(=O)(=O)c1nnc(-c2ccccc2)n1C
ED50 [2]: > 200 mg/kg | ED50 [14]: 100 mg/kg | LD50 [8]: > 800 mg/kg | ED50 [15]: 200 mg/kg

CSc1nc(-c2ccc(Cl)cc2)nn1C
ED50 [2]: > 200 mg/kg | ED50 [6]: > 200 mg/kg | ED50 [14]: 100 mg/kg | LD50 [8]: > 800 mg/kg | ED50 [5]: > 200 mg/kg

CCS(=O)(=O)c1nnc(-c2ccccc2F)n1C
ED50 [2]: > 200 mg/kg | ED50 [6]: 85.8 mg/kg | LD50 [8]: > 800 mg/kg | ED50 [16]: 200 mg/kg | ED50 [5]: > 200 mg/kg

CCSc1nnc(-c2ccccc2)n1C
LD50 [17]: 800 mg/kg | ED50 [2]: > 200 mg/kg | ED50 [6]: > 200 mg/kg | ED50 [18]: 200 mg/kg | ED50 [5]: > 200 mg/kg

COc1ccc(-c2nnc([S+](C)[O-])n2C)cc1 (stereo unspecified)
ED50 [1]: > 100 mg/kg | ED50 [2]: > 100 mg/kg | ED50 [3]: 100 mg/kg | LD50 [4]: 800 mg/kg | ED50 [5]: > 100 mg/kg

CC[S+]([O-])c1nnc(-c2ccccc2)n1C (stereo unspecified)
ED50 [2]: > 200 mg/kg | LD50 [8]: > 800 mg/kg | ED50 [16]: 200 mg/kg | ED50 [5]: > 200 mg/kg

CSc1nnc(-c2cccs2)n1C
ED50 [1]: > 100 mg/kg | ED50 [2]: > 100 mg/kg | ED50 [6]: 34.1 mg/kg | LD50 [4]: 800 mg/kg | ED50 [5]: > 100 mg/kg

Cn1c(-c2ccccc2)nnc1S(C)(=O)=O
Displacement [19]: inactive | Control [20]: 78% | Uptake (nM 3s-1 (mg of protein)-1) [21]: 3.82 | Displacement [22]: inactive | Control [23]: 87% | Control [24]: 101% | Displacement [25]: inactive | ED50 [1]: 55 mg/kg | Control [26]: 46% | Control [27]: 114% | ED50 [2]: > 200 mg/kg | Displacement [28]: inactive | Control [29]: 43% | LD50 [8]: > 800 mg/kg | ED50 [5]: > 200 mg/kg | Control [30]: 116%

CCn1c(SC)nnc1-c1ccccc1F
ED50 [13]: 200 mg/kg | ED50 [6]: 75 mg/kg | ED50 [7]: 50 mg/kg | LD50 [8]: > 800 mg/kg | ED50 [15]: 200 mg/kg

Cn1nc(-c2ccccc2)nc1[S+](C)[O-] (stereo unspecified)
ED50 [6]: > 200 mg/kg | ED50 [31]: 100 mg/kg | ED50 [14]: 100 mg/kg | LD50 [4]: 800 mg/kg | ED50 [5]: > 200 mg/kg

CSc1nc(-c2ccccc2)nn1C
ED50 [13]: 200 mg/kg | ED50 [6]: > 200 mg/kg | ED50 [14]: 100 mg/kg | LD50 [8]: > 800 mg/kg | ED50 [5]: > 200 mg/kg

CCCC(CCC)C(=O)O [VALPROIC ACID]
ED50 [2]: > 200 mg/kg | ED50 [6]: > 200 mg/kg | ED50 [16]: 200 mg/kg
